Test results published in ChEMBL document CHEMBL1121719, “1-Oxacephalosporins: enhancement of beta-lactam reactivity and antibacterial activity” (1981).
In brackets after ≈: the same amount, converted by molar mass.

Tests used:
Klebsiella = assay: (§1) Inhibitory concentration of compound was tested against gram negative Klebsiella sp 363.; assay type: functional
Method in brief: (§2)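 MIC by agar dilution on sensitivity test agar with serial twofold antibiotic dilutions. The inoculum was an overnight tryptose broth culture diluted to about 10⁶ cells/mL. Plates were incubated at 37 °C for 18-20 h. MIC was the lowest concentration inhibiting visible growth.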

Escherichia coli [1] = assay: Inhibitory concentration of compound was tested against gram negative Escherichia coli H organism.; assay type: functional; method in brief: as §2
Escherichia coli [2] = assay: Inhibitory concentration of compound was tested against gram negative Escherichia coli NIH JC-2.; assay type: functional; method in brief: as §2
Escherichia coli [3] = assay: Inhibitory concentration of compound was tested against gram negative Escherichia coli 73.; assay type: functional; method in brief: as §2
Proteus mirabilis [4] = assay: Inhibitory concentration of compound was tested against gram negative Proteus mirabilis PR-4.; assay type: functional; method in brief: as §2
[5] = target: T1, Beta-lactamase (Klebsiella oxytoca) (UniProt Q8RT60); assay: Hydrolysis rate by beta-lactamase of Klebsiella sp. 363 relative to cephaloridine (100)
T1 sequence (whole entry): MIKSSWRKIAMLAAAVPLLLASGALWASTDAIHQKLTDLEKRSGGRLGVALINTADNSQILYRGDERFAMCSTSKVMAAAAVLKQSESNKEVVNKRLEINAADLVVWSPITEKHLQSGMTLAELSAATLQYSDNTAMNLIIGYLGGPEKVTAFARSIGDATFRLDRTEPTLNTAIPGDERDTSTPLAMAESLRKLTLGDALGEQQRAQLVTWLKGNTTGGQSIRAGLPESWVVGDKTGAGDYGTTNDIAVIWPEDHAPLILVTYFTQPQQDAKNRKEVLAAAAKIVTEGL
Method in brief: (§3)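 Constitutive producers were grown statically in nutrient phosphate broth at 37 °C for 16 h, then sonicated. Enzyme was partially purified on DEAE-Sephadex A-25 (phosphate gradient, 0.01 M pH 8.0 to 0.5 M pH 6.2). Assay conditions: 0.1 M potassium phosphate pH 7.0, 30 °C, 0.001% gelatin in enzyme diluent, 100 μM final substrate. Hydrolysis rate was taken from the slope of UV absorbance decrease, with cephaloridine set to 100.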

[6] = target: Beta-lactamase (Escherichia coli K-12) (UniProt P00811); assay: Hydrolysis rate by the beta-lactamase from Escherichia coli 6 relative to cephaloridine.
Beta-lactamase (Escherichia coli K-12), sequence (P00811 whole entry): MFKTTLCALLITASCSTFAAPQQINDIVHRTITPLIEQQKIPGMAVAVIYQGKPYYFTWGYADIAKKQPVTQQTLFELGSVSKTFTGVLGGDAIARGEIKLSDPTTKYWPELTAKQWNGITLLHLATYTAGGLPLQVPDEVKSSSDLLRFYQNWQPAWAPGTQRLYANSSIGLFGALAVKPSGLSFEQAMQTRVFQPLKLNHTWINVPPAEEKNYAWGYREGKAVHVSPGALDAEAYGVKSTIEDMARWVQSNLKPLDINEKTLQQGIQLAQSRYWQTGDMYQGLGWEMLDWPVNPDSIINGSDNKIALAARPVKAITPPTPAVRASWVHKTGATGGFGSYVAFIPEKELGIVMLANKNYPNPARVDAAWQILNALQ
Method in brief: (§4)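 Cells were grown statically in nutrient phosphate broth for 16 h at 37 °C and disrupted ultrasonically. β-lactamase was partially purified on CM-Sephadex C-50. Substrate (100 μM final) was hydrolysed in 0.1 M potassium phosphate pH 7.0 at 30 °C, with the enzyme diluted in buffer containing 0.001% gelatin. Rate came from the slope of UV optical density decrease and was expressed relative to cephaloridine = 100.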

Klebsiella pneumoniae [7] = assay: as §1; assay type: functional; method in brief: as §2
Klebsiella pneumoniae [8] = assay: Inhibitory concentration of compound was tested against gram negative Klebsiella pneumoniae.; assay type: functional; method in brief: as §2
[9] = target: Beta-lactamase TEM (Escherichia coli) (UniProt P62593); assay: Hydrolysis rate by the beta-lactamase from Escherichia coli W3110 RTEM relative to cephaloridine.; method in brief: as §3
Beta-lactamase TEM (Escherichia coli), sequence (P62593 whole entry): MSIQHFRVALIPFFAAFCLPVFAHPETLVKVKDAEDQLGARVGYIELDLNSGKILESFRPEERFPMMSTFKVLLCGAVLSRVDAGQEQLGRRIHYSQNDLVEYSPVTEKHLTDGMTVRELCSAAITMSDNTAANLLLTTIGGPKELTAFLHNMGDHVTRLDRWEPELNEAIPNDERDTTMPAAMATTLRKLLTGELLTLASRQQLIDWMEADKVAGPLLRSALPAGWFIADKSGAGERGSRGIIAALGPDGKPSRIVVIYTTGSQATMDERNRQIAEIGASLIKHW

[10] = test system: Beta-lactamase (Proteus vulgaris); assay: Hydrolysis rate by the beta-lactamase from Proteus vulgaris 31 relative to cephaloridine.
[11] = target: Beta-lactamase (Enterobacter cloacae) (UniProt P05364); assay: Hydrolysis rate by the beta-lactamase from Enterobacter cloacae 214 relative to cephaloridine (100); c= Hydrolysis was not detected; method in brief: as §4
Beta-lactamase (Enterobacter cloacae) (UniProt P05364), sequence (P05364 21-381 limits assumed): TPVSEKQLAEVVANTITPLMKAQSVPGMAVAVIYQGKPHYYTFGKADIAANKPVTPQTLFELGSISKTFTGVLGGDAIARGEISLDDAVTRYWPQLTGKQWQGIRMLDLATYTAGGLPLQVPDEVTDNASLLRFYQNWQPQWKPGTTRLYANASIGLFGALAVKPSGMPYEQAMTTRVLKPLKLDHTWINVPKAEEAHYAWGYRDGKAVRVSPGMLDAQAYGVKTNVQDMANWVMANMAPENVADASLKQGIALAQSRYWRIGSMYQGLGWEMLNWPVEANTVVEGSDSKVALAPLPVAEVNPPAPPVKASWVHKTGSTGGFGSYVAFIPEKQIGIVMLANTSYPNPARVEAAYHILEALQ

[12] = target: Beta-lactamase (Escherichia coli K-12) (UniProt P00811); assay: Hydrolysis rate by the beta-lactamase from Escherichia coli 6 relative to cephaloridine (100); c= Hydrolysis was not detected; method in brief: as §4
[13] = test system: Beta-lactamase (Klebsiella sp.); assay: Hydrolysis rate by the beta-lactamase from Klebsiella sp. 363 relative to cephaloridine (100)
Proteus mirabilis [14] = assay: Inhibitory concentration of compound was tested against gram negative Proteus mirabilis PR-4.
Klebsiella pneumoniae [15] = assay: Inhibitory concentration of compound was tested against gram negative Klebsiella pneumoniae
Escherichia coli [16] = assay: Inhibitory concentration of compound was tested against gram negative Escherichia coli NIH JC-2; assay type: functional; method in brief: as §2
Escherichia coli [17] = assay: Inhibitory concentration of compound was tested against gram negative Escherichia coli H organism; assay type: functional; method in brief: as §2
[18] = target: Beta-lactamase (Escherichia coli K-12) (UniProt P00811); assay: Hydrolysis rate by the beta-lactamase from Escherichia coli 6 relative to cephaloridine (100);c= Hydrolysis was not detected; method in brief: as §4
[19] = target: Beta-lactamase (Enterobacter cloacae) (UniProt P05364); assay: Hydrolysis rate by the beta-lactamase from Enterobacter cloacae 214 relative to cephaloridine (100);c= Hydrolysis was not detected; method in brief: as §4
[20] = test system: Beta-lactamase (Proteus vulgaris); assay: Hydrolysis rate by the beta-lactamase from Proteus vulgaris 31 relative to cephaloridine (100)
[21] = test system: Beta-lactamase (Enterobacter cloacae); assay: Hydrolysis rate by the beta-lactamase from Enterobacter cloacae 214 relative to cephaloridine (100)

Row | Structure (SMILES) | MIC (Escherichia coli [1]) | MIC (Escherichia coli [2]) | MIC (Escherichia coli [3]) | MIC (Proteus mirabilis [4]) | Relative hydrolysis rate [5] | Relative hydrolysis rate [6] | MIC (Klebsiella pneumoniae [7]) | MIC (Klebsiella pneumoniae [8]) | Relative hydrolysis rate [9] | Relative hydrolysis rate [10] | further results
1 | Cn1nnnc1SCC1=C(C(=O)O)N2C(=O)C(NC(=O)/C(=N\O)c3ccc(NS(C)(=O)=O)cc3)C2OC1 (configuration not stated) | 0.78 µg/mL (≈ 1.41 µM) | 0.78 µg/mL (≈ 1.41 µM) | > 100 µg/mL | 1.56 µg/mL (≈ 2.82 µM) | 350 | 5.5 | > 100 µg/mL | 0.78 µg/mL (≈ 1.41 µM) | 290 | 330 | 
2 | Cc1nnc(SCC2=C(C(=O)O)N3C(=O)C(NC(=O)Cn4cnnn4)C3OC2)s1 (configuration not stated) | 0.78 µg/mL (≈ 1.78 µM) | 0.78 µg/mL (≈ 1.78 µM) | > 100 µg/mL | 1.56 µg/mL (≈ 3.56 µM) | 380 | 150 | > 100 µg/mL | 1.56 µg/mL (≈ 3.56 µM) | 620 | 1200 | 
3 | CC1=C(C(=O)O)N2C(=O)C(NC(=O)CSC(F)(F)F)C2SC1 (configuration not stated) |  |  | > 100 µg/mL |  |  | 750 |  |  | 1.5 | 160 | MIC (Klebsiella): > 100 µg/mL; Relative hydrolysis rate [13]: 6.2; MIC (Proteus mirabilis [14]): 50 µg/mL (≈ 140 µM); MIC (Klebsiella pneumoniae [15]): 50 µg/mL (≈ 140 µM); MIC (Escherichia coli [16]): 50 µg/mL (≈ 140 µM); MIC (Escherichia coli [17]): 25 µg/mL (≈ 70.2 µM)
4 | CCN1CCN(C(=O)NC(C(=O)NC2C(=O)N3C(C(=O)O)=C(CSc4nnnn4C)COC23)c2ccc(OC(N)=O)cc2)C(=O)C1=O (configuration not stated) | ≤ 0.013 µg/mL | ≤ 0.013 µg/mL | 12.5 µg/mL (≈ 18.6 µM) | 0.2 µg/mL (≈ 0.297 µM) | 0.69 | 10 | 12.5 µg/mL (≈ 18.6 µM) | ≤ 0.013 µg/mL | 110 | 34 | 
5 | CC1=C(C(=O)O)N2C(=O)C(NC(=O)CSC(F)(F)F)C2OC1 (configuration not stated) | 3.13 µg/mL (≈ 9.2 µM) | 6.25 µg/mL (≈ 18.4 µM) | 100 µg/mL (≈ 294 µM) | 25 µg/mL (≈ 73.5 µM) | 100 | 910 | > 100 µg/mL | 6.25 µg/mL (≈ 18.4 µM) | 18 | 500 | 
6 | CCN1CCN(C(=O)NC(C(=O)NC2C(=O)N3C(C(=O)O)=C(CSc4nnnn4C)CSC23)c2ccc(OC(N)=O)cc2)C(=O)C1=O (configuration not stated) | ≤ 0.013 µg/mL | 0.1 µg/mL (≈ 0.145 µM) | 12.5 µg/mL (≈ 18.2 µM) | 1.56 µg/mL (≈ 2.27 µM) | 3.1 | 5.1 | > 100 µg/mL | 0.05 µg/mL (≈ 0.0726 µM) | 59 | 16 | 
7 | CC1=C(C(=O)O)N2C(=O)C(NC(=O)C(N)c3ccccc3)C2OC1 (configuration not stated) |  |  |  |  |  | 260 |  |  | 12 |  | Relative hydrolysis rate [20]: 330; Relative hydrolysis rate [13]: 9.6; Relative hydrolysis rate [21]: 95
8 | Cn1nnnc1SCC1=C(C(=O)O)N2C(=O)C(NC(=O)Cc3csc(N)n3)C2OC1 (configuration not stated) | 0.1 µg/mL (≈ 0.221 µM) | 0.2 µg/mL (≈ 0.442 µM) | > 100 µg/mL | 0.2 µg/mL (≈ 0.442 µM) | 240 | 360 | > 100 µg/mL | 0.2 µg/mL (≈ 0.442 µM) | 350 | 770 | 
9 | CC1=C(C(=O)O)N2C(=O)[C@@H](NC(=O)[C@H](N)c3ccccc3)[C@H]2SC1 |  |  |  |  |  | 57 |  |  | 0.75 |  | 
10 | Cn1nnnc1SCC1=C(C(=O)O)N2C(=O)C(NC(=O)C(O)c3ccccc3)C2OC1 (configuration not stated) | 0.05 µg/mL (≈ 0.112 µM) | 0.05 µg/mL (≈ 0.112 µM) | > 100 µg/mL | 0.1 µg/mL (≈ 0.224 µM) | 360 | 39 | 100 µg/mL (≈ 224 µM) | 0.05 µg/mL (≈ 0.112 µM) | 370 | 300 | 
11 | Cn1nnnc1SCC1=C(C(=O)O)N2C(=O)C(NC(=O)Cc3ccc(O)cc3)C2OC1 (configuration not stated) | 0.39 µg/mL (≈ 0.874 µM) | 0.78 µg/mL (≈ 1.75 µM) | > 100 µg/mL | 0.39 µg/mL (≈ 0.874 µM) | 630 | 1200 | > 100 µg/mL | 0.78 µg/mL (≈ 1.75 µM) | 560 | 710 | 

Second part, led by results:

Row | MIC (Escherichia coli [1]) | MIC (Escherichia coli [2]) | MIC (Escherichia coli [3]) | MIC (Proteus mirabilis [4]) | Relative hydrolysis rate [5] | Relative hydrolysis rate [6] | MIC (Klebsiella pneumoniae [7]) | MIC (Klebsiella pneumoniae [8]) | Relative hydrolysis rate [9] | Relative hydrolysis rate [10] | Structure (SMILES) | further results
12 | 1.56 µg/mL (≈ 3.43 µM) | 1.56 µg/mL (≈ 3.43 µM) | 25 µg/mL (≈ 55 µM) |  |  |  |  |  |  |  | Cc1nnc(SCC2=C(C(=O)O)N3C(=O)C(NC(=O)Cn4cnnn4)C3SC2)s1 (configuration not stated) | MIC (Klebsiella): > 100 µg/mL
13 | 0.2 µg/mL (≈ 0.408 µM) | 0.2 µg/mL (≈ 0.408 µM) | 50 µg/mL (≈ 102 µM) | 0.39 µg/mL (≈ 0.795 µM) | 80 |  | 100 µg/mL (≈ 204 µM) | 0.2 µg/mL (≈ 0.408 µM) | 19 | 86 | Cn1nnnc1SCC1=C(C(=O)O)N2C(=O)C(NC(=O)C(C(=O)O)c3ccc(O)cc3)C2OC1 (configuration not stated) | Relative hydrolysis rate [11]: Hydrolysis not detected; Relative hydrolysis rate [12]: Hydrolysis not detected
14 | 0.05 µg/mL (≈ 0.107 µM) | 0.1 µg/mL (≈ 0.213 µM) | 1.56 µg/mL (≈ 3.33 µM) | 0.1 µg/mL (≈ 0.213 µM) | 4.1 | 120 | 6.25 µg/mL (≈ 13.3 µM) | 0.1 µg/mL (≈ 0.213 µM) | 17 | 250 | Cn1nnnc1SCC1=C(C(=O)O)N2C(=O)C(NC(=O)Cc3csc(N)n3)C2SC1 (configuration not stated) | 
15 | 0.78 µg/mL (≈ 1.69 µM) | 3.13 µg/mL (≈ 6.77 µM) | 25 µg/mL (≈ 54.1 µM) | 1.56 µg/mL (≈ 3.37 µM) | 120 | 360 | 100 µg/mL (≈ 216 µM) | 1.56 µg/mL (≈ 3.37 µM) | 39 | 410 | Cn1nnnc1SCC1=C(C(=O)O)N2C(=O)C(NC(=O)Cc3ccc(O)cc3)C2SC1 (configuration not stated) | 
16 | 0.2 µg/mL (≈ 0.432 µM) | 0.39 µg/mL (≈ 0.843 µM) | 25 µg/mL (≈ 54.1 µM) | 0.78 µg/mL (≈ 1.69 µM) | 130 | 14 | > 100 µg/mL | 0.39 µg/mL (≈ 0.843 µM) | 55 |  | Cn1nnnc1SCC1=C(C(=O)O)N2C(=O)C(NC(=O)C(O)c3ccccc3)C2SC1 (configuration not stated) | 
17 | 0.78 µg/mL (≈ 1.37 µM) | 0.78 µg/mL (≈ 1.37 µM) | 50 µg/mL (≈ 87.9 µM) | 6.25 µg/mL (≈ 11 µM) | 35 | 2.2 | > 100 µg/mL | 1.56 µg/mL (≈ 2.74 µM) | 34 | 170 | Cn1nnnc1SCC1=C(C(=O)O)N2C(=O)C(NC(=O)/C(=N\O)c3ccc(NS(C)(=O)=O)cc3)C2SC1 (configuration not stated) | 
18 | 3.13 µg/mL (≈ 6.18 µM) | 3.13 µg/mL (≈ 6.18 µM) | 50 µg/mL (≈ 98.7 µM) | 3.13 µg/mL (≈ 6.18 µM) | 6.3 |  | 50 µg/mL (≈ 98.7 µM) | 3.13 µg/mL (≈ 6.18 µM) | 0.96 | 20 | Cn1nnnc1SCC1=C(C(=O)O)N2C(=O)C(NC(=O)C(C(=O)O)c3ccc(O)cc3)C2SC1 (configuration not stated) | Relative hydrolysis rate [18]: Hydrolysis not detected; Relative hydrolysis rate [19]: Hydrolysis not detected
